Experimental findings from ChEMBL document CHEMBL4376862, “Synthesis and evaluation of novel chlorophyll a derivatives as potent photosensitizers for photodynamic therapy” (Eur J Med Chem, 2020) are described below.

Data set [1] has as its system Mus musculus. The data set can be described thus: Phototoxicity in ICR mouse assessed as ear weight at 0.45 mg/kg, iv followed by 10 mW/cm2 light irradiation for 10 mins at 1 day after drug challenge measured after 1 day of light irradiation (reference value: 12.6 +/- 1.2 mg). The format is organism-based. The settings on record: in vivo.
Data set [2] relates to A549. Put plainly: Phototoxicity against human A549 cells assessed as reduction in cell proliferation irradiated with 1 J/cm2 of 650 nanometer laser light preincubated for 24 hrs measured after 48 hrs by MTT assay. It is filed as functional, cell-based. Particulars: A549, light or radiation study. Summed up:
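A549 cells seeded 5×10^4 cells/100 µL per well, given […] for 24 h, then 650 nm semiconductor laser at 1 J/cm2 (25 mW/cm2, 40 s); MTT 4 h, absorbance 570 nm; viability vs control; triplicate, mean ± SD.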

Data set [3] is described as follows: Dark toxicity in human A549 cells assessed as reduction in cell viability incubated under dark for 24 hrs measured after 48 hrs by MTT assay. The format is cell-based. The settings on record: read-out: TC50. Summed up: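 A549 cells seeded at 5×10^4 cells/100 µL per well for 24 h, treated in the dark with […] (so in the source) for 24 h; MTT added 4 h, absorbance 570 nm, 48 h later; viability as OD treated/OD control; triplicate, mean ± SD.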
In general terms: Tetrazolium assays rely on reduction of a dye to a coloured formazan, in cell work by metabolically active cells.

The test system of data set [4] is Mus musculus. The data set can be described thus: Phototoxicity in ICR mouse assessed as ear weight at 0.45 mg/kg, iv followed by 10 mW/cm2 light irradiation for 10 mins at 5 days after drug challenge measured after 1 day of light irradiation (reference value: 12.9 +/- 1.4 mg). It is filed as organism-based. Particulars: in vivo.
Data set [5] in a line: Emission property of a compound in DMSO assessed as red shift at 5 uM on excitation with light at 410 to 415 nm by 3D fluorescence spectra analysis. The format is physicochemical. Summed up: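 Stock 1 mM in DMSO, measured at […] (so in the source); excitation scanned 350–640 nm, emission 600–750 nm, 1 nm steps, room temperature, quartz cuvettes; 3D fluorescence matrix spectra recorded.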

Data set [6] relates to Cavia porcellus. The data set can be described thus: Phototoxicity in guinea pig assessed as change in back skin at 4.5 mg/kg, iv in presence of 10 mW/cm2 light irradiation for 10 mins measured after 1day of light irradiation by H and E staining based microscopic analysis. The settings on record: in vivo. The format is organism-based.
Data set [7] in a line: Induction of ROS generation in DMF solution assessed as ROS quantum yield at 2 uM followed by irradiation measured every 10 secs by spectrophotometric analysis. It is filed as functional.
In data set [8] the test system is Cavia porcellus. The data set can be described thus: Phototoxicity in guinea pig assessed as change in back skin weight 4.5 mg/kg, iv followed by 10 mW/cm2 light irradiation for 10 mins measured after 1day of light irradiation (reference value: 72.4 +/- 3.1 mg). It is filed as organism-based. The settings on record: in vivo, 24 h.
In data set [9] the test system is Cavia porcellus. The data set can be described thus: Phototoxicity in guinea pig assessed as change in right ear weight 4.5 mg/kg, iv followed by 10 mW/cm2 light irradiation for 10 mins measured after 1 day of light irradiation (reference value: 40.4 +/- 2.4 mg). It is filed as organism-based. Particulars: in vivo.
For data set [10], the system named is A549. Put plainly: Photodynamic antitumor activity against human A549 cells xenografted in BALB/c nude mouse assessed as increase in tumor tissue damage at 0.3 mg/kg, iv incubated for 24 hrs followed by laser light irradiation at 120 J/cm2 measured up to 14 days. It is filed as functional, organism-based. Summed up:
(§1)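 Male BALB/c nude mice (5–6 weeks, 14–16 g) given 2×10^6 A549 cells s.c. in 0.2 mL PBS; at 6–7 mm tumors randomized into ten groups; drug via tail vein, 650 nm diode laser 120 J/cm2 at 180 mW/cm2 24 h later; caliper volume a×b²/2, followed 14 days.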
A general note: In xenograft studies the graft and the host belong to different species.

In data set [11] the test system is Mus musculus. Put plainly: Phototoxicity in ICR mouse assessed as ear weight at 0.45 mg/kg, iv followed by 10 mW/cm2 light irradiation for 10 mins at 3 days after drug challenge measured after 1 day of light irradiation (reference value: 12.8 +/- 1.5 mg). The settings on record: in vivo. It is filed as organism-based.
The subject of data set [12] is A549. The data set can be described thus: Photodynamic antitumor activity against human A549 cells xenografted in BALB/c nude mouse assessed as decrease in tumor weight at 0.3 mg/kg, iv followed by laser light irradiation at 120 J/cm2 measured after 14 days. It is filed as functional. Summed up:
as §1

Data set [13] is described as follows: Therapeutic index, ratio of TC50 for human A549 cells under dark to IC50 for human A549 cells irradiated with 1 J/cm2 of 650 nanometer laser light. The settings on record: read-out: TI. It is filed as toxicity, cell-based. Summed up: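 A549 cells (F-12K, 10% FBS, 37 °C, 5% CO2) seeded 24 h, then exposed to 0–10 photosensitizer for 24 h. Dark arm: MTT 48 h later. Light arm: 650 nm laser, 1 J/cm2 (25 mW/cm2, 40 s), then MTT. A570 viability relative to control, triplicate. Ratio = dark TC50 / irradiated IC50.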

Data set [14] relates to Mus musculus. Put plainly: Phototoxicity in ICR mouse assessed as change in exposed neck skin 0.45 mg/kg, iv in presence of 10 mW/cm2 light irradiation for 10 mins upto 7 days measured after 1day of light irradiation by H and E staining based microscopic analysis. The format is organism-based. Particulars: in vivo.
In data set [15] the test system is Mus musculus. Put plainly: Phototoxicity in ICR mouse assessed as change in auricles 0.45 mg/kg, iv in presence of 10 mW/cm2 light irradiation for 10 mins upto 7 days measured after 1day of light irradiation by H and E staining based microscopic analysis. The format is organism-based. Particulars: in vivo.
Data set [16] deals with Cavia porcellus. The data set can be described thus: Phototoxicity in guinea pig assessed as change in left ear weight 4.5 mg/kg, iv followed by 10 mW/cm2 light irradiation for 10 mins measured after 1 day of light irradiation (reference value: 39.2 +/- 1.8 mg). It is filed as organism-based. Particulars: in vivo.
For data set [17], the system named is Mus musculus. Put plainly: Phototoxicity in ICR mouse assessed as ear weight at 0.45 mg/kg, iv followed by 10 mW/cm2 light irradiation for 10 mins at 7 days after drug challenge measured after 1 day of light irradiation (13.2 +/- 1.6 mg). It is filed as organism-based. Particulars: in vivo.
Data set [18] relates to A549. Put plainly: Photodynamic antitumor activity against human A549 cells xenografted in BALB/c nude mouse assessed as reduction in tumor volume at 0.3 mg/kg, iv incubated for 24 hrs followed by laser light irradiation at 120 J/cm2 measured up to 14 days. It is filed as functional, organism-based. Summed up: as §1
Data set [19] can be described thus: Induction of ROS generation in DMF solution assessed as slope of the photodegradation rate of DPBF at 2 uM followed by irradiation measured every 10 secs by spectrophotometric analysis. The format is functional.
The test system of data set [20] is A549. Put plainly: Photodynamic antitumor activity against human A549 cells xenografted in BALB/c nude mouse assessed as survival time at 0.3 mg/kg, iv incubated for 24 hrs followed by laser light irradiation at 120 J/cm2 measured up to 70 days. It is filed as functional, organism-based. Summed up: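 Nude mice bearing A549 xenografts, 0.3 mg/kg drug i.v. then 650 nm laser 120 J/cm2 at 180 mW/cm2 after 24 h; survival shown as Kaplan-Meier with log-rank test, n = 5.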

The test system of data set [21] is Cavia porcellus. The data set can be described thus: Phototoxicity in guinea pig assessed as change in auricles of left ear at 4.5 mg/kg, iv in presence of 10 mW/cm2 light irradiation for 10 mins measured after 1day of light irradiation by H and E staining based microscopic analysis. It is filed as organism-based. Particulars: in vivo.
The subject of data set [22] is Mus musculus. The data set can be described thus: Phototoxicity in ICR mouse assessed as change in skin of the backs 0.45 mg/kg, iv in presence of 10 mW/cm2 light irradiation for 10 mins upto 7 days measured after 1 day of light irradiation by H and E staining based microscopic analysis. The format is organism-based. The settings on record: in vivo.
A short description of data set [23]: Octanol/water partition coefficient, logP of compound by shake flask method. It is filed as physicochemical. Summed up:
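Shake-flask method: equilibrium concentrations in octanol and water measured by UV-vis absorbance; log P taken as log of octanol/water concentration ratio (mg/L).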

Data set [24] is described as follows: Absorption property of compound in DMSO assessed as Q band absorption at 1 x 10^-3 mM by UV-spectra analysis. The settings on record: 1 µM.
The nature of data set [25]: Absorption property of compound in DMSO assessed as strong absorption wavelength at 1 x 10^-3 M by UV-spectra analysis. It is filed as physicochemical. The settings on record: 1000 µM. Summed up:
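Stocks 1 mM in DMSO; spectra run over […] range (units as printed), 300–800 nm in 1 nm steps, room temperature, quartz cuvettes, UV-vis spectrophotometer.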

Data set [26] in a line: Drug uptake in human A549 cells incubated upto 24 hrs by fluorescence spectrophotometer analysis. It is filed as ADME, cell-based. The settings on record: a549, 24 h. Summed up: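 A549 cells (F-12K, 10% FBS, 37 °C, 5% CO2) grown in 24 wells and exposed to photosensitizer for 0.5, 1, 2, 4, 8, 12 or 24 h; cells harvested by digestion, fluorescence read on a spectrophotometer.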

pIC50: −log10 of the molar value. Calls of active or inactive are those of the source. The calls are words filed in the database; no cut-off is given here.

In the case of `CCCCCCOC(C)c1c(C)c2cc3nc(c4c5[nH]c(cc6nc(cc1[nH]2)C(C)=C6CC)c(C)c5C(=O)C4)[C@@H](CCC(=O)O)[C@@H]3C` (stereo partly drawn) [HPPH], the Activity in the data set on Mus musculus [1] was 12.8 mg; with Mus musculus [4], 13.1 mg; in data set [5], 661 to 669 nm; with Cavia porcellus [6], “Non-Toxic”; in the data set with Cavia porcellus [8] it was 74.1 mg; with Cavia porcellus [9], 42.2 mg. In addition, the Activity is 13.3 mg with Mus musculus [11]; 0.0212 g in the data set on A549 [12]; “Non-Toxic” in the data set with Mus musculus [14]; “Non-Toxic” in the data set on Mus musculus [15]; 42.6 mg in the data set on Cavia porcellus [16]; 13.2 mg in the data set with Mus musculus [17]. Moreover, the Activity result with Cavia porcellus [21] and in the data set with Mus musculus [22] was “Non-Toxic” throughout. For the same compound, the pIC50 (as a rule, the IC50 on a negative log10 scale, so that one unit is a factor of ten) in the data set on A549 [2] is 6.48. Also, the CC50 at 24 h in data set [3] came out at 1.95 µM. For the same compound, the Ratio in data set [7] came out at 1.78. For the same compound, the outcome in the data set with A549 [10], in the data set on A549 [18] and with A549 [20] was Active. For the same compound, in data set [13], the selectivity ratio turned out to be 5.91. In addition, the K in data set [19] came out at 0.0357 s⁻¹.

In the case of `C=Cc1c(C)c2cc3nc(c4c5[nH]c(cc6nc(cc1[nH]2)C(C)=C6CC)c(C)c5C(=O)C4)[C@@H](CCC(=O)NCC(=O)CCC(=O)O)[C@@H]3C`, in the data set with A549 [2], the pIC50 was 5.70. Further, the CC50 at 24 h in data set [3] worked out at 3.19 µM. Further, the Activity in [5] was 661 to 669 nm; in [24], 669 nm; in the data set on A549 [12], 0.2826 g; in data set [25], 660 to 670 nm. Moreover, in data set [23], the logP (as a rule, a log measure of how a compound divides between an organic and an aqueous phase) came to 2.28. Besides, the Ratio in data set [7] stood at 1.25. In data set [13], the selectivity ratio stood at 1.59. Moreover, the Drug uptake result in data set [26] is “Active”. Besides, the K in data set [19] stood at 0.0251 s⁻¹.
